From ChEMBL document CHEMBL4393666, “Synthesis and Anti-HCV Activities of 4'-Fluoro-2'-Substituted Uridine Triphosphates and Nucleotide Prodrugs: Discovery of 4'-Fluoro-2'- C-methyluridine 5'-Phosphoramidate Prodrug (AL-335) for the Treatment of Hepatitis C Infection” (J Med Chem, 2019)
Activity calls are given as the source filed them. The calls are words filed in the database; no cut-off is given here.

How the values were obtained:
DNA polymerase gamma = molecular target: T1, DNA polymerase gamma (Homo sapiens, UniProt P54098); assay: Inhibition of human DNA polymerase-gamma assessed as reduction in [3H]dTTP incorporation in to activated calf thymus DNA substrate at 100 uM by scintillation counting method relative to control; conditions: human DNA polymerase-gamma enzyme, probe [3H]dTTP
T1 sequence (P54098 whole entry): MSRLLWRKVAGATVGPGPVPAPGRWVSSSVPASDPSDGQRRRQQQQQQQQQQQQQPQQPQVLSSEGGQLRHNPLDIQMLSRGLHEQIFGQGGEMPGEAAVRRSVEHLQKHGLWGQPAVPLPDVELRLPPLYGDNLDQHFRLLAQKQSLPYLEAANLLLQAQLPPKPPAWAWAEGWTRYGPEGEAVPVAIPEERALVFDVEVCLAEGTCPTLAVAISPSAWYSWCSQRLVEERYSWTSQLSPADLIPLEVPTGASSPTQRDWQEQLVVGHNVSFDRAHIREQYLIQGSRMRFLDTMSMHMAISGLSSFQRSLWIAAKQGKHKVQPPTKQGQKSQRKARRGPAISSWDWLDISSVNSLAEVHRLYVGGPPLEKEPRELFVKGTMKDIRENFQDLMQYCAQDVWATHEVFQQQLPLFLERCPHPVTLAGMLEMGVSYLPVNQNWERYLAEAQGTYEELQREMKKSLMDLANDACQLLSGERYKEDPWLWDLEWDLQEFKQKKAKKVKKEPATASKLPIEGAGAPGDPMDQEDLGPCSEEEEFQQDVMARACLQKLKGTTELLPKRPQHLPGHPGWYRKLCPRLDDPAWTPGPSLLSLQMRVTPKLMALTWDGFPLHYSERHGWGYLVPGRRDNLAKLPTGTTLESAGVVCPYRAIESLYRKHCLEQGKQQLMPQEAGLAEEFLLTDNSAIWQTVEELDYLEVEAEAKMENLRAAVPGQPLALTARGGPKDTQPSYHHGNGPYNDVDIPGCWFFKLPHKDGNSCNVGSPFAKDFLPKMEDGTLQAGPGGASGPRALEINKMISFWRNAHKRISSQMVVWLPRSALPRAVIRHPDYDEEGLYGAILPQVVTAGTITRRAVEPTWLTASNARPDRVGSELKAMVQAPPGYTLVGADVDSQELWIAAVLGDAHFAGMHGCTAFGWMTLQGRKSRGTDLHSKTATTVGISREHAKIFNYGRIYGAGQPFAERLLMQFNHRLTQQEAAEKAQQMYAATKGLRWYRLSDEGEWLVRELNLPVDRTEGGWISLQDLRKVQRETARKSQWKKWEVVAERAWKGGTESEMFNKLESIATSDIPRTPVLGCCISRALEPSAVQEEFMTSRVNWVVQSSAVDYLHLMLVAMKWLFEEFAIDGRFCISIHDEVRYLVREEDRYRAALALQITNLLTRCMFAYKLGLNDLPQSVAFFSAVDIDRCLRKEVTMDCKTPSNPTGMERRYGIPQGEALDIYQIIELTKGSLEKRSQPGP

DNA polymerase alpha = molecular target: T2, DNA polymerase alpha (Homo sapiens, UniProt P09884); assay: Inhibition of human DNA polymerase-alpha assessed as reduction in [3H]dTTP incorporation in to activated calf thymus DNA substrate at 100 uM by scintillation counting method relative to control; conditions: human DNA polymerase-alpha enzyme, probe [3H]dTTP
T2 sequence (P09884 whole entry): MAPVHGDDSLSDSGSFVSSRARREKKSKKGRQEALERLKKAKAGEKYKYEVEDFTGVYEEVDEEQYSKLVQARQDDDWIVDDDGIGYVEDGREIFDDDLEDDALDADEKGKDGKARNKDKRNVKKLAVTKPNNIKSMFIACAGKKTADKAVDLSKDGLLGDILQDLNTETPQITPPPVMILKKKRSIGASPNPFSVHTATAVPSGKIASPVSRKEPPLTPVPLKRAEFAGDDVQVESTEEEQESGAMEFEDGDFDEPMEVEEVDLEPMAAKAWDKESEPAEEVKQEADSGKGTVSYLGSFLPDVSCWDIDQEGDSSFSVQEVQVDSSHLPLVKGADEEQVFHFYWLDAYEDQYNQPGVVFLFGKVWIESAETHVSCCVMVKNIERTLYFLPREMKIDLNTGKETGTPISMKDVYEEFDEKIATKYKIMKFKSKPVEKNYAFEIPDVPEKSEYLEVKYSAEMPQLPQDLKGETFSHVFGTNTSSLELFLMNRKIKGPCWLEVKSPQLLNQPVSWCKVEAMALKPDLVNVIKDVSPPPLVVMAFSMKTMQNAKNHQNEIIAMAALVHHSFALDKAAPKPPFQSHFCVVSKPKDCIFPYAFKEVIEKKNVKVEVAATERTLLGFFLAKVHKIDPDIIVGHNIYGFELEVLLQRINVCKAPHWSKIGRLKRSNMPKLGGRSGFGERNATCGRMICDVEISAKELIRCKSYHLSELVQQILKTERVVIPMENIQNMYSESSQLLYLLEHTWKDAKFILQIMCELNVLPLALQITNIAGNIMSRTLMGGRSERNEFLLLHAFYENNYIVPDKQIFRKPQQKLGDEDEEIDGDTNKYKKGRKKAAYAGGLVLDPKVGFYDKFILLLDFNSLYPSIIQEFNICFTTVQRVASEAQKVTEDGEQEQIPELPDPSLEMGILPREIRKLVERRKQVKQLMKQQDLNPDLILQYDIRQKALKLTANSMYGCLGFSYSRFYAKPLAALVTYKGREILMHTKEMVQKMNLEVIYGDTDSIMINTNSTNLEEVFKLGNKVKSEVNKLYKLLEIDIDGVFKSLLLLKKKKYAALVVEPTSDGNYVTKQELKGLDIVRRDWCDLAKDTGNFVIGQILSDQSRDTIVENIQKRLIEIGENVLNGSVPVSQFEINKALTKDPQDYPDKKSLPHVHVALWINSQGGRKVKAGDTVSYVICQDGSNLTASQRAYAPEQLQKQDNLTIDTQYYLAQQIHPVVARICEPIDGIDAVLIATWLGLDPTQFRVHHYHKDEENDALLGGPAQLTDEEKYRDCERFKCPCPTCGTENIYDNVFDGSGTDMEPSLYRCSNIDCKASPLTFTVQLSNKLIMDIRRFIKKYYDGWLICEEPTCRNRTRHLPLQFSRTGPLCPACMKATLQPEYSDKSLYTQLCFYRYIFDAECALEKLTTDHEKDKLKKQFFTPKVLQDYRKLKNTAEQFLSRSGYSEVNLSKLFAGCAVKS

DNA polymerase beta = DNA polymerase beta (Homo sapiens, UniProt P06746); assay: Inhibition of human DNA polymerase-beta assessed as reduction in [3H]dTTP incorporation in to activated calf thymus DNA substrate at 100 uM by scintillation counting method relative to control; conditions: human DNA polymerase-beta enzyme, probe [3H]dTTP
[1] = molecular target: DNA-directed RNA polymerase, mitochondrial (Homo sapiens, UniProt O00411); assay: Inhibition of human mitochondrial DNA-dependent RNA polymerase activity at 100 uM using 33P-RNA/DNA primer/template by phosphor-imaging analysis
Chain of DNA-directed RNA polymerase, mitochondrial (O00411 whole entry): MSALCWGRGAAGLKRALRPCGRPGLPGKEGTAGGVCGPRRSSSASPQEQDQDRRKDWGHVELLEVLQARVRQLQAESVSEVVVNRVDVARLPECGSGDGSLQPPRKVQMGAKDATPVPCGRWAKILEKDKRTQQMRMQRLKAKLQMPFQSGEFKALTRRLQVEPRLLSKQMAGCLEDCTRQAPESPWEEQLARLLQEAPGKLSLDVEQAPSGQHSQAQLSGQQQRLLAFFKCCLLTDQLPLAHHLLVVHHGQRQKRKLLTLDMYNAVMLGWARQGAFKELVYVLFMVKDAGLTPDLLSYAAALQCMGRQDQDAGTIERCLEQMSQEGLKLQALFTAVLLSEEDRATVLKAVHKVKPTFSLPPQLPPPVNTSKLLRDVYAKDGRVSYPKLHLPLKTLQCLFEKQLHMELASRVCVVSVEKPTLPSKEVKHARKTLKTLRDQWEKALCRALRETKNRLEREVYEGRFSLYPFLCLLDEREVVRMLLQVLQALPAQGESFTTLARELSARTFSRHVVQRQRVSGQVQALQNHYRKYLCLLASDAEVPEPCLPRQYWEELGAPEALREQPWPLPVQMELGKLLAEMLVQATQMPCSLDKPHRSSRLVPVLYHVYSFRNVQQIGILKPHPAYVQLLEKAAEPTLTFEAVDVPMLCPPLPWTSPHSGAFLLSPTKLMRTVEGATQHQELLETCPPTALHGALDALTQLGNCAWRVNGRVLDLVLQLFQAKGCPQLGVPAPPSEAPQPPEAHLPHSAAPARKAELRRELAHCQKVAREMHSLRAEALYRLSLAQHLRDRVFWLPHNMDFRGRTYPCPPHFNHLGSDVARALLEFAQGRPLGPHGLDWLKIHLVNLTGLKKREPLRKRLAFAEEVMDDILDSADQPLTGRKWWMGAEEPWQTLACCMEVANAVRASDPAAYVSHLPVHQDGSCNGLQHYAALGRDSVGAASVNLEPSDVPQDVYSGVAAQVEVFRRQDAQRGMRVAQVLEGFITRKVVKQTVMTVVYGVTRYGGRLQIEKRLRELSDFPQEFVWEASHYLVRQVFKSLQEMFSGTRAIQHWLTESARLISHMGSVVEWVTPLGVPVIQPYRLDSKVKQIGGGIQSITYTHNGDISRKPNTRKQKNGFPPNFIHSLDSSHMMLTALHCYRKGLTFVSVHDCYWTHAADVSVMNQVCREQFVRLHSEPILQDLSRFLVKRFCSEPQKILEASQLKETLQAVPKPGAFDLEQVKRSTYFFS

[2] = Inhibition of RNA polymerase 2 in human HeLa cell nuclear extract assessed as reduction in RNA transcription by PAGE analysis; format: cell-based
Summary of the method: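 In vitro transcription by RNA polymerase II in HeLa cell nuclear extract; RNA products resolved on 6% TBE-urea polyacrylamide gels.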

[3] = molecular target: RNA-directed RNA polymerase (Hepacivirus hominis, UniProt O39930); assay: Inhibition of HCV NS5B RNA-dependent RNA polymerase activity assessed as reduction in radiolabeled-CTP incorporation into RNA using cIRES template measured after 2 hrs by microscintillation counting method
Chain of RNA-directed RNA polymerase (O39930 whole entry): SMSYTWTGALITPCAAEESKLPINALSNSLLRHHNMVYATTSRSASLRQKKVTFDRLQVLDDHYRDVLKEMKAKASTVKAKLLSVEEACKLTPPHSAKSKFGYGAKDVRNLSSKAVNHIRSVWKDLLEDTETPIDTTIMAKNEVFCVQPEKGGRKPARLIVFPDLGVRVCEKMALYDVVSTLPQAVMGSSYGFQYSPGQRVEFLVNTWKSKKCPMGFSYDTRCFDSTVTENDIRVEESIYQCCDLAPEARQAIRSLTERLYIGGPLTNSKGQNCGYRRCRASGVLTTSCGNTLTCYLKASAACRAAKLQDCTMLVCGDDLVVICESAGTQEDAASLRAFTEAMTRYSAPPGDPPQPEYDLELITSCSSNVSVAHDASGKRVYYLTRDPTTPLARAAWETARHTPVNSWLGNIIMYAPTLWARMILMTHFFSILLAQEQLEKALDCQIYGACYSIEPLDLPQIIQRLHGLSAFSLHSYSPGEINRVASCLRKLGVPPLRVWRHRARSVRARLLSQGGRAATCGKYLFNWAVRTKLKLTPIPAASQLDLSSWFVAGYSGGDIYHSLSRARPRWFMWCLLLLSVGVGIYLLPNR

[4] = Cytotoxicity against human MT4 cells treated for 8 days measured post-last dose by Celltiter-glo luminescent assay; format: cell-based
Summary of the method: (§1)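 Cells at 1×10^5/well on collagen I, first kept 8 days in recommended medium without drug. Then compound exposure for 8 days, refed every other day. Viability by CellTiter-Glo luminescence; CC50 by curve fitting.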

[5] = Cytotoxicity against human A549 cells treated for 8 days measured post-last dose by Celltiter-glo luminescent assay; format: cell-based; summary of the method: as §1
[6] = Cytotoxicity against human HuH7 cells treated for 8 days measured post-last dose by Celltiter-glo luminescent assay; format: cell-based, Huh-7; summary of the method: as §1
[7] = Cytotoxicity against human HepG2 cells treated for 8 days measured post-last dose by Celltiter-glo luminescent assay; format: cell-based; summary of the method: as §1
[8] = Cytotoxicity against human HeLa cells treated for 8 days measured post-last dose by Celltiter-glo luminescent assay; format: cell-based; summary of the method: as §1
[9] = Cytotoxicity against human U937 cells treated for 8 days measured post-last dose by Celltiter-glo luminescent assay; format: cell-based, U-937; summary of the method: as §1
Hepatitis C virus = assay: Antiviral activity against HCV con1 subgenomic replicon infected in human HuH7 cells assessed as reduction in viral RNA replication by qRT-PCR analysis; format: functional, organism-based, Hepacivirus hominis; conditions: isolate Con1, Huh-7
Summary of the method: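 Con1 subgenomic replicon Huh-7 cells (neomycin selection, kept in DMEM/10% FBS with 0.25 mg/ml G418) treated with compounds in DMEM, 2% FBS, 0.5% DMSO, no G418, at 37°C. Total RNA extracted; HCV RNA copy number by multiplex Taqman QRT-PCR. EC50/EC90 by 4-parameter curve fit; EC50 is the mean of ≥2 independent runs.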

[10] = Cytotoxicity against human HuH7 cells infected with HCV con1 subgenomic replicon assessed as reduction in cell viability measured after 3 days by CellTiter-blue cell viability assay; format: cell-based, Huh-7
Summary of the method: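 Con1 replicon Huh-7 cells treated as for the replicon assay (DMEM, 2% FBS, 0.5% DMSO, no G418, 37°C) for 3 days. Viability by CellTiter-Blue; CC50 by curve fitting.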

[11] = Half life in human hepatocytes assessed as 2a-TP level at 50 uM treated for 24 hrs followed by compound washout by LC-MS/MS analysis; format: ADME, cell-based, Hepatocyte
Summary of the method: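 Primary human hepatocytes loaded with prodrug at 50 μM for 24 h at 37°C. Medium then replaced with blank medium; samples at 0, 3, 6, 10, 24 and 48 h. NTP by LC-MS/MS; half-life from first-order decay; n=3.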

[12] = molecular target: RNA-directed RNA polymerase (Hepacivirus hominis) (UniProt O39930); assay: Inhibition of HCV NS5B RNA-dependent RNA polymerase assessed as chain termination of RNA synthesis by measuring reduction in dUTP incorporation at 100 uM using 33P-labeled 5'-GG-3'/5'-AUGUAUAAUUAUUGUAGCC-3' as primer/template measured after 2 hrs by phosphor-screening analysis
Chain of RNA-directed RNA polymerase (Hepacivirus hominis) (O39930 1-591): as the sequence (O39930 whole entry) above
Summary of the method: (§2)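 Recombinant NS5B (2 μM) with 1 μM template and 0.5 μM 33P-labeled GG primer in 40 mM Tris-HCl pH 8, 3 mM DTT, 20 mM NaCl, 6 mM MgCl2. Started with combinations of CTP, ATP, UTP, test NTP and 3'-dUTP, each 100 μM; 2 h at 30°C. Samples denatured 95°C 5 min, resolved on 22.5% polyacrylamide urea sequencing gel, phosphor-screen imaged.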

[13] = molecular target: RNA-directed RNA polymerase (Hepacivirus hominis) (UniProt O39930); assay: Inhibition of HCV NS5B RNA-dependent RNA polymerase assessed as chain termination of RNA synthesis by measuring reduction in UTP incorporation at 100 uM using 33P-labeled 5'-GG-3'/5'-AUGUAUAAUUAUUGUAGCC-3' as primer/template measured after 2 hrs by phosphor-screening analysis; summary of the method: as §2

C[C@]1(Cl)[C@H](n2ccc(=O)[nH]c2=O)O[C@](F)(COP(=O)(O)OP(=O)(O)OP(=O)(O)O)[C@H]1O
inhibition at 100 µM (DNA polymerase gamma): 18.4%
inhibition at 100 µM (DNA polymerase alpha): 19.7%
inhibition at 100 µM (DNA polymerase beta): 24.3%
inhibition (INH) [1]: Not Active
IC50 [2]: > 100000 nM
IC50 [3]: 110 nM

COc1nc(N)nc2c1ncn2[C@@H]1O[C@H](COP(=O)(N[C@@H](C)C(=O)OCC(C)(C)C)Oc2cccc3ccccc23)[C@@H](O)[C@@]1(C)O (stereo partly drawn) [BMS-986094]
CC50 at 192 h [4]: 960 nM
CC50 at 192 h [5]: 7800 nM
CC50 at 192 h [6]: 350 nM
CC50 at 192 h [7]: 1500 nM
CC50 at 192 h [8]: 13400 nM
CC50 at 192 h [9]: 170 nM

O=c1ccn([C@@H]2O[C@H](COP(=O)(O)OP(=O)(O)OP(=O)(O)O)[C@@H](O)[C@]2(F)Cl)c(=O)[nH]1
inhibition at 100 µM (DNA polymerase gamma): 15.7%
inhibition at 100 µM (DNA polymerase alpha): 70.8%
inhibition at 100 µM (DNA polymerase beta): 24.7%
IC50 [2]: > 100000 nM
IC50 [3]: 300 nM

C[C@@]1(O)[C@H](O)[C@@H](COP(=O)(O)OP(=O)(O)OP(=O)(O)O)O[C@H]1n1ccc(=O)[nH]c1=O
inhibition at 100 µM (DNA polymerase gamma): 14.6%
inhibition at 100 µM (DNA polymerase alpha): 22.4%
inhibition at 100 µM (DNA polymerase beta): -0.008%
inhibition (INH) [1]: Active
IC50 [2]: > 100000 nM

C[C@@]1(Cl)[C@H](O)[C@@H](COP(=O)(O)OP(=O)(O)OP(=O)(O)O)O[C@H]1n1ccc(=O)[nH]c1=O [4A-TP]
inhibition at 100 µM (DNA polymerase gamma): 9.5%
inhibition at 100 µM (DNA polymerase alpha): 34.5%
inhibition at 100 µM (DNA polymerase beta): 22.6%
inhibition (INH) [1]: Active
IC50 [2]: > 100000 nM

CC(C)OC(=O)[C@H](C)NP(=O)(OC[C@@]1(F)O[C@@H](n2ccc(=O)[nH]c2=O)[C@](C)(O)[C@@H]1O)Oc1ccccc1 (stereo partly drawn)
EC50 (Hepatitis C virus): 110 nM
CC50 at 72 h [10]: > 100000 nM
t1/2 [11]: 30.1 h

C[C@]1(O)[C@H](n2ccc(=O)[nH]c2=O)O[C@](F)(COP(=O)(O)OP(=O)(O)OP(=O)(O)O)[C@H]1O [ADAFOSBUVIR 5'-TRIPHOSPHATE]
inhibition at 100 µM (DNA polymerase gamma): 9.6%
inhibition [12]: Active
inhibition at 100 µM (DNA polymerase alpha): 16.1%
inhibition at 100 µM (DNA polymerase beta): 12.6%
inhibition (INH) [1]: Not Active
IC50 [2]: > 100000 nM
inhibition [13]: Active
IC50 [3]: 140 nM

C[C@]1(F)[C@H](n2ccc(=O)[nH]c2=O)O[C@](F)(COP(=O)(O)OP(=O)(O)OP(=O)(O)O)[C@H]1O
inhibition at 100 µM (DNA polymerase gamma): -10%
inhibition at 100 µM (DNA polymerase alpha): 40.9%
inhibition at 100 µM (DNA polymerase beta): 15.2%
IC50 [2]: > 100000 nM
IC50 [3]: 860 nM
